In ChEMBL document CHEMBL4251599, “Synthesis and biological evaluation of coumarin derivatives containing imidazole skeleton as potential antibacterial agents” (Eur J Med Chem, 2018):
≈ marks a conversion by molar mass, not a printed value.

Experiments:
Flavobacterium columnare [1] = assay: Antibacterial activity against Flavobacterium columnare FC-G1 after 24 hrs by two fold serial dilution method; assay type: functional; settings: FC-G1, 24 h
How it was run: (§1)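 Broth two-fold serial dilution per CLSI, in nutrient broth. Inoculum from 24 h cultures at 28 ± 1 °C, adjusted in saline to 1×10^7-2×10^7 cfu/mL, then diluted to 1×10^5-2×10^5 cfu/mL. Test range 256 down to 0.50 µM and lower. Tubes held 24 h at 28 ± 1 °C. MIC read visually. Enrofloxacin and norfloxacin served as standards.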

Streptococcus agalactiae [2] = assay: Bactericidal activity against Streptococcus agalactiae WB1445 incubated for 24 hrs followed by re-plating on nutrient agar and measured after overnight incubation by two fold serial dilution method; assay type: functional; settings: WB1445, 24 h
How it was run: (§2)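 After the MIC read, 100 µl from every tube without visible growth was spread on nutrient agar lacking compound. Plates were incubated overnight at 28 ± 1 °C. MBC was taken as the lowest concentration killing >99.9% of the initial population, seen as no growth on agar.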

[3] = Inhibition of Escherichia coli ATCC 35150 FabI in presence of t-O-NAC and NADH up to 1 min by spectrophotometric analysis
How it was run: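 Recombinant His-tagged FabI, expressed in E. coli BL21(DE3) and purified on Ni-NTA, was used at 20 µL of 100 µg/mL stock in 0.1 M PBS-DTT. Compounds were tested at 128-1 µM with 10 µL of 4 mM t-O-NAC, and 20 µL of 2 mM NADH started the reaction. NADH oxidation was followed at 340 nm for 1 min. IC50 came from dose-response plots.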

[4] = target: T1, Enoyl-(Acyl-carrier-protein) reductase II (Streptococcus agalactiae serotype V (strain ATCC BAA-611 / 2603 V/R), UniProt Q8E1K8); assay: Inhibition of Streptococcus agalactiae WB1445 FabK in presence of t-O-NAC and NADH up to 1 min by spectrophotometric analysis
T1 sequence (Q8E1K8 whole entry): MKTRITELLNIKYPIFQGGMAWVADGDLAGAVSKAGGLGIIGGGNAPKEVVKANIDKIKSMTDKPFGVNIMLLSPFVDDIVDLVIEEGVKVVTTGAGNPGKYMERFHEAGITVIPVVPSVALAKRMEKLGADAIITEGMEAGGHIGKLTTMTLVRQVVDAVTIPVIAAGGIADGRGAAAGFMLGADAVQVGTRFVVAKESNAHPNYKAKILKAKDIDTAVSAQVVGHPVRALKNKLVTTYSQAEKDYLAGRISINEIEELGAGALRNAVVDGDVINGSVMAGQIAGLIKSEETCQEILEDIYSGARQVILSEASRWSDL
How it was run: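 Recombinant His-tagged FabK (20 µL of 150 µg/mL stock) was assayed in 100 µL of 0.1 M ADA-DTT, pH 6.5, against compounds at 128-1 µM, with 10 µL of 4 mM t-O-NAC. Addition of 20 µL of 2 mM NADH started the reaction. Absorbance at 340 nm was read for 1 min. IC50 was estimated from dose-response curves.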

Escherichia coli [5] = assay: Antibacterial activity against Escherichia coli ATCC 35150 after 24 hrs by two fold serial dilution method; assay type: functional; settings: ATCC 35150, 24 h; how it was run: as §1
Streptococcus agalactiae [6] = assay: Antibacterial activity against Streptococcus agalactiae WB1445 after 24 hrs by two fold serial dilution method; assay type: functional; settings: WB1445, 24 h; how it was run: as §1
Flavobacterium columnare [7] = assay: Bactericidal activity against Flavobacterium columnare FC-G1 incubated for 24 hrs followed by re-plating on nutrient agar and measured after overnight incubation by two fold serial dilution method; assay type: functional; settings: FC-G1, 24 h; how it was run: as §2
Staphylococcus aureus [8] = assay: Bactericidal activity against Staphylococcus aureus ATCC 29213 incubated for 24 hrs followed by re-plating on nutrient agar and measured after overnight incubation by two fold serial dilution method; assay type: functional; settings: ATCC 29213, 24 h; how it was run: as §2
Escherichia coli [9] = assay: Bactericidal activity against Escherichia coli ATCC 35150 incubated for 24 hrs followed by re-plating on nutrient agar and measured after overnight incubation by two fold serial dilution method; assay type: functional; settings: ATCC 35150, 24 h; how it was run: as §2
Staphylococcus aureus [10] = assay: Antibacterial activity against Staphylococcus aureus ATCC 29213 after 24 hrs by two fold serial dilution method; assay type: functional; settings: ATCC 29213, 24 h; how it was run: as §1

Row | SMILES | MIC (Flavobacterium columnare [1]) [µM] | MBC (Streptococcus agalactiae [2]) [µM] | IC50 [3] [µM] | IC50 [4] [µM] | MIC (Escherichia coli [5]) [µM] | MIC (Streptococcus agalactiae [6]) [µM] | MBC (Flavobacterium columnare [7]) [µM] | MBC (Staphylococcus aureus [8]) [µM] | MBC (Escherichia coli [9]) [µM] | MIC (Staphylococcus aureus [10]) [µM]
1 | Cc1cn(CCCCCCCCCCOc2ccc3ccc(=O)oc3c2)cn1 | 16 (≈ 6.12 µg/mL) | 16 (≈ 6.12 µg/mL) | 115 | 4.37 | > 256 | 8 (≈ 3.06 µg/mL) | 16 (≈ 6.12 µg/mL) | 128 (≈ 49 µg/mL) | > 256 | 32 (≈ 12.2 µg/mL)
2 | O=c1ccc2ccc(OCCCCCCCCCCn3ccnc3)cc2o1 | 16 (≈ 5.9 µg/mL) | 16 (≈ 5.9 µg/mL) | > 256 | 5.03 | > 256 | 8 (≈ 2.95 µg/mL) | 16 (≈ 5.9 µg/mL) | 128 (≈ 47.2 µg/mL) | > 256 | 64 (≈ 23.6 µg/mL)
3 | Cc1nccn1CCCCOc1ccc2ccc(=O)oc2c1 | > 256 | > 256 | 4.46 | > 256 | 64 (≈ 19.1 µg/mL) | > 256 | > 256 | 256 (≈ 76.4 µg/mL) | 256 (≈ 76.4 µg/mL) | 256 (≈ 76.4 µg/mL)
4 | Cc1cn(CCCCCCOc2ccc3ccc(=O)oc3c2)cn1 | 32 (≈ 10.4 µg/mL) | 256 (≈ 83.6 µg/mL) | 1.35 | 3.59 | 16 (≈ 5.22 µg/mL) | 128 (≈ 41.8 µg/mL) | 128 (≈ 41.8 µg/mL) | 128 (≈ 41.8 µg/mL) | 64 (≈ 20.9 µg/mL) | 32 (≈ 10.4 µg/mL)
5 | Cc1nccn1CCCCCCOc1ccc2ccc(=O)oc2c1 | 16 (≈ 5.22 µg/mL) | 256 (≈ 83.6 µg/mL) | 1.2 | 3.44 | 8 (≈ 2.61 µg/mL) | 128 (≈ 41.8 µg/mL) | 32 (≈ 10.4 µg/mL) | 256 (≈ 83.6 µg/mL) | 64 (≈ 20.9 µg/mL) | 64 (≈ 20.9 µg/mL)
6 | Cc1nccn1CCCCCCCCCCOc1ccc2ccc(=O)oc2c1 | 8 (≈ 3.06 µg/mL) | 16 (≈ 6.12 µg/mL) | 108 | 4.21 | > 256 | 8 (≈ 3.06 µg/mL) | 16 (≈ 6.12 µg/mL) | 128 (≈ 49 µg/mL) | > 256 | 64 (≈ 24.5 µg/mL)
7 | O=c1ccc2ccc(OCCCCCCCCn3ccnc3)cc2o1 | 4 (≈ 1.36 µg/mL) | 16 (≈ 5.45 µg/mL) | 158 | 2.74 | > 256 | 8 (≈ 2.72 µg/mL) | 8 (≈ 2.72 µg/mL) | 128 (≈ 43.6 µg/mL) | > 256 | 16 (≈ 5.45 µg/mL)
8 | Cc1nccn1CCCCCCCCOc1ccc2ccc(=O)oc2c1 | 2 (≈ 0.709 µg/mL) | 16 (≈ 5.67 µg/mL) | 112 | 1.13 | > 256 | 4 (≈ 1.42 µg/mL) | 8 (≈ 2.84 µg/mL) | 128 (≈ 45.4 µg/mL) | > 256 | 16 (≈ 5.67 µg/mL)
